Blank lines part the entries; values can stand above or below the compound they belong to. The source made the active and inactive calls. The rule behind the calls is not given here.
Tests used:
[1] = molecular target: T1, Pancreatic triacylglycerol lipase (Homo sapiens, UniProt P16233); experiment: Inhibition of pancreatic lipase (unknown origin)
T1 sequence (P16233 whole entry): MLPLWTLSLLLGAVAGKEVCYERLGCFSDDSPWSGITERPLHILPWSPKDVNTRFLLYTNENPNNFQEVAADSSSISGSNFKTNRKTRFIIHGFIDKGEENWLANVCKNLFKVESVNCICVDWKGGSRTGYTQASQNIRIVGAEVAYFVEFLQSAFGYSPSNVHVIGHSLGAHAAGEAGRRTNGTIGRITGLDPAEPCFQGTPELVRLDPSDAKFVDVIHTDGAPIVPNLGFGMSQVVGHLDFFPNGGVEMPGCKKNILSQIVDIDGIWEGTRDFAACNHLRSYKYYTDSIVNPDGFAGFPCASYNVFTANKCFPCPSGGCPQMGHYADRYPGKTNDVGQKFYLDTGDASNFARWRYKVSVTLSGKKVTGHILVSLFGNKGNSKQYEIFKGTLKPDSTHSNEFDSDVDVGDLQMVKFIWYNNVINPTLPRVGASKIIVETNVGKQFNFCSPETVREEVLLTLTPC

[2] = molecular target: Maltase-glucoamylase (Homo sapiens) (UniProt O43451); experiment: Inhibition of alpha-glucosidase (unknown origin) assessed as increase in Km using p-nitrophenyl-alpha D-glucopyranoside as substrate by Lineweaver-Burk plot analysis
Sequence of Maltase-glucoamylase (Homo sapiens) (O43451 whole entry, looked up): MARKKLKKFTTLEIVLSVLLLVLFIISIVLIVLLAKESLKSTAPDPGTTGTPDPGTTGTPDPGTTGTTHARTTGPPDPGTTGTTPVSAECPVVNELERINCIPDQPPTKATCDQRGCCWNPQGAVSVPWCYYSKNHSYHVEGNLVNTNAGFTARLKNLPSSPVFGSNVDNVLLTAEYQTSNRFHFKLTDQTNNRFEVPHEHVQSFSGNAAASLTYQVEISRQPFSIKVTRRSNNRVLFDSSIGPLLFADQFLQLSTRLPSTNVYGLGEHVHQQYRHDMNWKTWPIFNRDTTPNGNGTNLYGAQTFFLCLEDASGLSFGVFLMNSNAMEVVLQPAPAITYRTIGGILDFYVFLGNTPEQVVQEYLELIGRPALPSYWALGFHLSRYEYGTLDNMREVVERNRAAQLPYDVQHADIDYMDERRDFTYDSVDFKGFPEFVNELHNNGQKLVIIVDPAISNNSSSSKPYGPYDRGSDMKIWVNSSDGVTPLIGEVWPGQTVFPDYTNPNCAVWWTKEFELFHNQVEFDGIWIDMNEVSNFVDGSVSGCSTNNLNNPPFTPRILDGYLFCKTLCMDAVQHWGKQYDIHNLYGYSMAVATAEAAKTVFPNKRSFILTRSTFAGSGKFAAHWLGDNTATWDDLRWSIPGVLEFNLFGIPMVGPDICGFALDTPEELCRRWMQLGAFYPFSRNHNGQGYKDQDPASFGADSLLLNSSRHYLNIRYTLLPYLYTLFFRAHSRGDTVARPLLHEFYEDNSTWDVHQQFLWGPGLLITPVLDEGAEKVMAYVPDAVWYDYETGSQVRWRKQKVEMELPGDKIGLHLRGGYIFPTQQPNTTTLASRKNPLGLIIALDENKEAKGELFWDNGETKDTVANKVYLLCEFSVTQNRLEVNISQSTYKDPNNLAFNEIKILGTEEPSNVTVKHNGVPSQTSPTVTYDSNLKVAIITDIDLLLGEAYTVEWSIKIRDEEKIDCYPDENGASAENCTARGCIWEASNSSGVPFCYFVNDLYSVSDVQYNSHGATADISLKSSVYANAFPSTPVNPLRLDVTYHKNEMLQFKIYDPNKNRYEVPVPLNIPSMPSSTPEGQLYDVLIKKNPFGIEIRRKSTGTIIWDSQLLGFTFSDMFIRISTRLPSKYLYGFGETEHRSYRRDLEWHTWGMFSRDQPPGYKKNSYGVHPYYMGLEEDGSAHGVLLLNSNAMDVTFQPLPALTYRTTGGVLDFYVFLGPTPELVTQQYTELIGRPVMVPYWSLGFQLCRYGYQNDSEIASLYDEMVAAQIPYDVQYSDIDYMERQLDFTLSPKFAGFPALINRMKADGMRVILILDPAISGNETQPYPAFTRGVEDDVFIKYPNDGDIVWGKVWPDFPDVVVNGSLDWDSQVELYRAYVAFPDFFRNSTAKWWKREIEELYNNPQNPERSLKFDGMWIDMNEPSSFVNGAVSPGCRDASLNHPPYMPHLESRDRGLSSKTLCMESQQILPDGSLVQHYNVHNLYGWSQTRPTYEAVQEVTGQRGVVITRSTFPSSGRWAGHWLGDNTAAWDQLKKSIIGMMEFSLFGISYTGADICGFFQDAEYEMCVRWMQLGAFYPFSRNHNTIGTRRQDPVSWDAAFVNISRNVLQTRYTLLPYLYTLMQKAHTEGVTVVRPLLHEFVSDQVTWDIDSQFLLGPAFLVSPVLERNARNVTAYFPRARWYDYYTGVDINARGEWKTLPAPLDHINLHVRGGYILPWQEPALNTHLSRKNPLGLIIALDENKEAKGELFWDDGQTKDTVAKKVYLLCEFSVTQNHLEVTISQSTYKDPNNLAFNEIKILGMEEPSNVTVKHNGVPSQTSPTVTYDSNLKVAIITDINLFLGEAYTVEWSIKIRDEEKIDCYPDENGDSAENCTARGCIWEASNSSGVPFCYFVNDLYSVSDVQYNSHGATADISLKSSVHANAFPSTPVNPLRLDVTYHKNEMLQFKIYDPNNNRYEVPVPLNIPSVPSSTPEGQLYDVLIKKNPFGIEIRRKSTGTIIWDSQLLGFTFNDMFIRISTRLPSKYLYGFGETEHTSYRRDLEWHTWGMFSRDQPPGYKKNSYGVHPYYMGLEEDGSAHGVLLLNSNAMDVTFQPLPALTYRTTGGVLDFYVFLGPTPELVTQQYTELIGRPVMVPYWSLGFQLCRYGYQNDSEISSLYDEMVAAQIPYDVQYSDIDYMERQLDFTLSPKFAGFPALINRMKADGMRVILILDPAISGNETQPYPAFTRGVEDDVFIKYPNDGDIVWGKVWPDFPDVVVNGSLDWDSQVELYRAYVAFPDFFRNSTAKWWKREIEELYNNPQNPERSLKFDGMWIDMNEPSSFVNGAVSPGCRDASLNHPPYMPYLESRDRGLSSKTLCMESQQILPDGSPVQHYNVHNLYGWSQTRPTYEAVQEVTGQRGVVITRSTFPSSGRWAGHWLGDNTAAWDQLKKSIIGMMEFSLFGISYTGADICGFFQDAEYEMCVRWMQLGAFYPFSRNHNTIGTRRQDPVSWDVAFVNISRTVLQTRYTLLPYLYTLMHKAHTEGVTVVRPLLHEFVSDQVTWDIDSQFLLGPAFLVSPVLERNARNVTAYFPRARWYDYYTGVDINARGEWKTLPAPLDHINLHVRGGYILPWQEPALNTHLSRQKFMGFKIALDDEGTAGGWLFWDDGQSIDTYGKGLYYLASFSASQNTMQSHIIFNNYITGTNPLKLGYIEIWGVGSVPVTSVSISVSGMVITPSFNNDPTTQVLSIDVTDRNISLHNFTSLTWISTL
Outline: (§1)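 Initial rates were measured with p-nitrophenyl α-D-glucopyranoside at 1–16 mM and inhibitor at 0, 1.2, 2.4 and 4.8 μM. Lineweaver–Burk plots (1/V against 1/[S]) at each inhibitor level gave Km and Vmax. Ki was estimated from a plot of Km against inhibitor concentration.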

[3] = molecular target: Maltase-glucoamylase (Homo sapiens) (UniProt O43451); experiment: Inhibition of alpha-glucosidase (unknown origin) assessed as change in Vmax using p-nitrophenyl-alpha D-glucopyranoside as substrate by Lineweaver-Burk plot analysis; outline: as §1
Alpha-glucosidase [4] = molecular target: T2, Alpha-glucosidase (Saccharomyces cerevisiae S288c, UniProt P53341+P38158+P07265); experiment: Inhibition of Saccharomyces cerevisiae alpha-glucosidase using p-nitrophenyl-alpha D-glucopyranoside as substrate preincubated for 15 mins followed by substrate addition and measured after 20 mins by spectrophotometer assay; format: protein assay
Alpha-glucosidase [5] = molecular target: T2, Alpha-glucosidase; experiment: Inhibition of Saccharomyces cerevisiae alpha-glucosidase assessed as inhibition constant using p-nitrophenyl-alpha D-glucopyranoside as substrate preincubated for 15 mins followed by substrate addition and measured after 20 mins by Lineweaver-burk plot analysis; format: protein assay

- IC50 [1]: 2800 nM
SMILES: O=C(Cn1c(Cc2ccc(Br)cc2)nc2ccccc2c1=O)NNC(=O)c1cc2ccccc2oc1=O

- inhibition [2]: Active
- inhibition [3]: inactive
SMILES: Cc1ccc(NC(=O)Cn2cc(COc3ccc(C4Nc5ccccc5C(=O)N4Nc4ccccc4)cc3)nn2)c(C)c1 (stereo not given)

- IC50 (Alpha-glucosidase [4]): 60.5 µM
- Ki (Alpha-glucosidase [5]): 56 µM
SMILES: O=C(Cn1c(-c2ccc(Cl)cc2)nc2ccccc2c1=O)N/N=C\c1cn(-c2ccccc2)nc1-c1ccc(Br)cc1

— ChEMBL document CHEMBL5252633, “Quinazolinone-1,2,3-triazole-acetamide conjugates as potent α-glucosidase inhibitors: synthesis, enzyme inhibition, kinetic analysis, and molecular docking study” (RSC Med Chem, 2023)
